From PubChem
UHRF1 MBD2 ctr: blocks human UHRF1 binding to methylated DNA. UHRF1 binding to methylated oligo, TR-FRET. hit rate 0.75% among 370,000. Q96T88. inhibition, % at 4.4 µM; in the data active = inhibition above about 21%;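 also: UHRF1 SRA domain binding a hemimethylated CpG hairpin DNA probe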
HCV core dimer: blocks dimerization of HCV core protein. TR-FRET GST/Flag-core106 dimerization, 1536-well. inhibition, % at 5 µM. hit rate 0.33% among 300,000;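 active = inhibition above the mean of all tested compounds plus 3 SD, set per screening campaign, cut at about 45% in these data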
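Material: Tagged HCV core106 pair (GST and Flag) | Amount: GST-core106 13.5 nM, Flag-core106 17 nM | Medium: KF-containing HEPES buffer, pH 7.45, DTT, CHAPS, BSA | Reagent: Eu donor and XL665 acceptor anti-tag antibodies | Schedule: 4 h at 22.5 °C | Technique: Time-resolved FRET, ex 340 nm, em 617 and 671 nm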
MBD2 DNA inh: MBD2-methylated oligo binding inhibition. TR-FRET, MBD2 binding to methylated oligonucleotide. inhibition, % at 4.4 µM. hit rate 0.31% among 370,000. AID 686964; in the data active = inhibition above about 13%
Target sequence (Q9UBB5 whole entry, looked up): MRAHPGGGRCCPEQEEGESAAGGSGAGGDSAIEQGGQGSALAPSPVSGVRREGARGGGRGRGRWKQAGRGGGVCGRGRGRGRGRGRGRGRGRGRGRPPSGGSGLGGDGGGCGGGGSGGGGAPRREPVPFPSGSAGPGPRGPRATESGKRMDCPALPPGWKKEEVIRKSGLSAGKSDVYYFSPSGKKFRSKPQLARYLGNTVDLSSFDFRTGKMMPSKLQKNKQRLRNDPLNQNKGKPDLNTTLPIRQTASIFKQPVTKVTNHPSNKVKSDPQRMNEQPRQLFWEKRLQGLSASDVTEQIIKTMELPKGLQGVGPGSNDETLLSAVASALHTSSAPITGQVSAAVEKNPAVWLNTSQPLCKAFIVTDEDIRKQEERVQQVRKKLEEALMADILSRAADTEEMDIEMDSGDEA
LEDGF integ inh: blocks HIV-1 LEDGF/p75-dependent DNA integration; TR-FRET IN-LEDGF/p75 DNA integration, Eu/Cy5; hit rate 0.64% among 370,000; inhibition, % at 3.7 µM;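 active = inhibition above the screen-wide mean plus 3 SD, cut at about 13% in these data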;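 also: signal is the Cy5 over europium emission ratio at 671 and 618 nm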
TDP2 inh: blocks human TDP2 phosphodiesterase activity. hit rate 0.34% among 370,000. inhibition, % at 12.8 µM. recombinant TDP2, T5PNP hydrolysis, p-nitrophenol absorbance 415 nm. O95551;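 active = inhibition above the mean of all tested compounds plus 3 SD, set per campaign, cut at about 25% in these data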
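test system = human TDP2 enzyme | input = TDP2 enzyme at 120 nM final | medium = 50 mM Tris-HCl pH 7.5 with Mg2+, KCl, DTT, BSA | also added = T5PNP substrate, 5 mM | times = 2 h at 37 °C | technique = epi absorbance | benchmarks = high control without enzyme, low control DMSO plus TDP2 | replication = each compound tested once, singlicate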
IN multimer up: counter-screen for LEDGF/p75 integration inhibitors: HIV-1 integrase multimerization activators; shares compounds with LEDGF integ inh; TR-FRET HIV-1 integrase multimerization, biochemical; activation, % at 7.7 µM; hit rate 17% among 2,000; AID 1053131; in the data active = activation above about 8.9%
TRFRET interf: counter-screen for LEDGF/p75 integration inhibitors: TR-FRET optical interference; inhibition, % at 7.7 µM; 2,000 tested, under 10 active; shares compounds with LEDGF integ inh; TR-FRET optical interference counterscreen, HIV-1 IN multimerization;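 active = inhibition above the mean over all tested compounds plus 3 SD, which no compound reached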
LEDGF integ conf: confirmation of HIV-1 LEDGF/p75-dependent integration inhibitors. shares compounds with LEDGF integ inh. TR-FRET LEDGF/p75-dependent HIV-1 integration, biochemical. inhibition, % at 3.7 µM. hit rate 36% among 2,000. AID 1053136; in the data active = inhibition above about 14%
A number is an active result; – = inactive; · = no result shown. This is a sample that favours compounds with a hit; in the whole collection about 1.8% have one here.

SMILES | UHRF1 MBD2 ctr | HCV core dimer | MBD2 DNA inh | LEDGF integ inh | TDP2 inh | IN multimer up | TRFRET interf | LEDGF integ conf
Cc1ccc(Nc2ccc(NCc3ccccc3)nn2)cc1C | – | – | – | 47 | – | – | – | –
Cc1ccc(CNc2ncnc3ccc(-c4ccc(CO)o4)cc23)o1 | – | · | – | 19 | – | – | – | –
Cc1cc(=O)[nH]c(SCC(=O)NCc2ccco2)n1 | – | – | – | 20 | – | – | – | 21
CCN(C[C@H]1N[C@@](Cc2ccccc2)(C(=O)OC)[C@H]2C(=O)N(C)C(=O)[C@@H]12)S(=O)(=O)c1ccc(C(F)(F)F)cc1 | – | · | – | – | – | · | · | ·
Cc1cc(C)n2cc(CSCc3ccco3)nc2n1 | – | – | – | – | – | · | · | ·
COc1ccc(CCNC(=O)Nc2ccc3c(c2)[C@]2(CC(=O)N(CC(C)C)C2c2ccccc2)C(=O)N3C)cc1OC (some centres not stated) | – | · | – | – | – | · | · | ·
C=CC(=O)NC1CCCCN(C(C)C)C1=O (configuration not stated) | – | · | – | – | – | · | · | ·
COC(=O)C(C)N(C(=O)c1cccc2ccccc12)c1c(C)cccc1C (configuration not stated) | – | – | – | 78 | – | – | – | –
Cc1ccc(N=Cc2cc3c(cc2O)OC(N)=C(C#N)C3c2ccccc2)cc1 (configuration not stated) | – | – | – | 30 | – | – | – | 15
Fc1ccccc1OCCSc1nnnn1-c1ccccc1 | – | – | – | – | – | · | · | ·
CCOC(=O)N1CCN(C(=O)C[C@H]2C[C@@]3(C(=O)OC)C(=C[C@H](C4CCCC4)O[C@@H]3C)N(Cc3cccc4ccccc34)C2=O)CC1 | – | · | – | – | – | · | · | ·
C#CCCCN([C@H](C(=O)OC)C(C)C)S(=O)(=O)c1ccccc1Br | – | · | – | – | – | · | · | ·
Oc1ccc(NCc2ccccc2OCc2ccccc2)cc1 | – | – | – | 14 | – | 15 | – | 24
CC1(C)Cc2cccc(OC(=O)NCCc3ccc(F)cc3)c2O1 | – | · | – | 15 | – | – | – | –
Cc1cc(-c2cc(C)c(N)cc2C)c(C)cc1N | – | · | – | 14 | – | – | – | –
COc1ccc2c(c1)CCCN2C(=O)C1CCCN(S(=O)(=O)c2ccc(C(C)(C)C)cc2)C1 (configuration not stated) | – | · | – | – | – | · | · | ·
Cc1nc(NC(=O)COC(=O)/C=C/c2ccco2)c(Cl)cc1Cl | – | · | – | 33 | – | – | – | –
Cc1ccccc1NC(=O)[C@@H]1CC(=O)O[C@@H]1c1ccccc1 | – | · | – | – | – | · | · | ·
COC(=O)[C@]12C[C@H](CC(=O)NCC3CCCCC3)C(=O)N(Cc3ccc(Cl)cc3Cl)C1=C[C@H](C(C)C)O[C@@H]2C1CC1 | – | · | – | – | – | · | · | ·
COC(=O)C1CN(Cc2ccccc2)CCS(=O)(=O)N1Cc1cn(Cc2ccccc2)nn1 (configuration not stated) | – | · | – | – | – | · | · | ·
COCCN1C(=O)N[C@@H](c2cccc(F)c2)C(C(=O)OC)=C1C | – | – | – | 29 | – | – | – | –
C[C@H](CCC(=O)N(c1ccccc1)c1ccccc1)CC1CCCCC1 | – | · | – | – | – | · | · | ·
COC(=O)[C@]12C[C@H](CC(=O)N3CCSCC3)C(=O)N(Cc3ccc4c(c3)OCO4)C1=C[C@H](C(C)C)O[C@@H]2C1CC1 | – | · | – | – | – | · | · | ·
COc1ccc(CNC(=O)C2CCCN(c3nc4ccccc4o3)C2)cc1 (configuration not stated) | – | · | – | – | – | · | · | ·
C[C@H]1CN([C@@H](C)CO)C(=O)CCCn2nncc2CO[C@@H]1CN(C)CC1CC1 | – | · | – | – | – | · | · | ·
SMILES | UHRF1 MBD2 ctr | HCV core dimer | MBD2 DNA inh | LEDGF integ inh | TDP2 inh | IN multimer up | TRFRET interf | LEDGF integ conf
CCc1ccc2c(c1)C(NC(C)=O)C(=O)N2CCN1CCOCC1 (configuration not stated) | – | – | – | 15 | – | – | – | 33
N#CC1=C(N)Oc2cc(O)c(C=Nc3ccccc3)cc2C1c1ccccc1 (configuration not stated) | – | – | – | 20 | – | – | – | 19
Cc1sc2ncnc(SCC(=O)N3CCCC3=O)c2c1C | – | – | – | 60.8 | – | – | – | –
Cc1cccnc1NC(=O)C1CCN(S(=O)(=O)c2c(C)noc2/C=C/c2ccco2)CC1 | – | – | – | 24.1 | – | – | – | –
COc1cccc(-c2nnc(NC(=O)CCS(=O)(=O)c3ccc(F)cc3)o2)c1 | – | · | – | 15 | – | – | – | –
Cc1ccc(-c2nnc(SCC(=O)Nc3ccc(OCc4ccccc4)cc3)n2-c2ccc(Cl)cc2)cc1 | – | · | – | – | – | · | · | ·
COc1ccc(/C=N\NC(=O)CN2CCN(Cc3ccccc3)CC2)cc1OCc1ccccc1 | – | · | – | – | – | · | · | ·
CC(=O)C1=C(O)C(=O)N(CCc2c[nH]c3ccccc23)C1c1ccco1 (configuration not stated) | – | – | – | 15.0 | – | – | – | –
CC1(c2nnnn2-c2ccc3c(c2)OCCO3)CCC(=O)N1CCCN1CCOCC1 (configuration not stated) | – | · | – | – | – | · | · | ·
COc1ccc(OC)c(S(=O)(=O)NCC2CCN(C(=O)C(=O)c3cc4ccccc4o3)CC2)c1 | – | · | – | – | – | · | · | ·
CCCCN1CN2Cc3cc(F)ccc3C2CS1(=O)=O (configuration not stated) | – | · | – | – | – | · | · | ·
O=C(O)C/C(=C\c1cccc(NC(=O)c2ccccc2Cl)c1)c1nc2ccccc2s1 | – | – | – | – | – | · | · | ·
O=C(C(=Cc1ccccc1)CN1CCCCC1)c1ccccc1 | – | · | – | 19 | – | – | – | –
Cc1[nH]c2ccc(C(=O)O)cc2c1C | – | – | – | – | – | · | · | ·
Cn1c(=O)c(C(=O)c2ccc(S(C)(=O)=O)c(Cl)c2Cl)c(O)c2ccccc21 | – | – | – | 37.8 | – | – | – | –
CC(=O)c1sc(NCc2ccccc2)nc1C | – | – | – | 29 | – | – | – | –
N#Cc1c(NC(=O)COC(=O)C2CC3C=CC2C3)oc(-c2ccccc2)c1-c1ccccc1 (configuration not stated) | – | 69 | – | 18 | – | – | – | –
C(=C\c1ccco1)/c1ccc2ccccc2n1 | 25 | 53 | – | 18 | – | 17 | – | 37
C(=C\n1nnc2ccccc21)/c1ccc[nH]1 | – | – | – | 27 | – | – | – | 37
CC1=NN(c2ccccc2)C(=O)/C1=C/C=C/C=C/N(C)C | – | – | – | 23 | – | 16 | – | –
COC(=O)C[C@H]1CC[C@@H]2[C@@H](COc3ccc(NC(=O)Nc4cccc(C)c4)cc3C(=O)N2C)O1 | – | · | – | – | – | · | · | ·
CN(Cc1cn(CC2CCCCC2)nn1)S(=O)(=O)c1ccccc1Br | – | · | – | – | – | · | · | ·
CC(C)C(=O)Nc1cc(S(=O)(=O)N2CCOCC2)ccc1N1CCCCC1 | – | · | – | – | – | · | · | ·
